Data taken from ChEMBL document CHEMBL2417493, “Novel cycloalkylthiophene-imine derivatives bearing benzothiazole scaffold: synthesis, characterization and antiviral activity evaluation” (Bioorg Med Chem Lett, 2013).
In brackets after ≈: the same amount, converted by molar mass. Activity calls are given as the source filed them. No cut-off for these calls is given here.

Experiments:
Influenza A virus [1] = assay: Antiviral activity against influenza A virus H1N1 infected in dog MDCK cells assessed as inhibition of virus-induced cytopathogenicity at 32 ug/ml after 48 hrs by crystal violet staining method; type: functional, organism-based
How it was run: (§1)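 Single-concentration screen with these pairings: RD/EV71, HepG2/CVB5, HeLa/ADV7, MDCK/H1N1. Cells were infected and kept 48 h in the presence of compound at one fixed concentration; some EV71 tests used the lower level. Inhibition of virus proliferation was read by crystal violet staining.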

unidentified adenovirus [2] = assay: Antiviral activity against Adenovirus type 7 infected in human HeLa cells assessed as inhibition of virus-induced cytopathogenicity at 32 ug/ml after 48 hrs by crystal violet staining method; type: functional; how it was run: as §1
Coxsackievirus B5 [3] = assay: Antiviral activity against Coxsackievirus B5 infected in human HepG2 cells assessed as inhibition of virus-induced cytopathogenicity at 32 ug/ml after 48 hrs by crystal violet staining method; type: functional; how it was run: as §1
Enterovirus [4] = assay: Antiviral activity against Enterovirus 71 infected in human rhabdomyosarcoma cells assessed as inhibition of virus-induced cytopathogenicity at 32 ug/ml after 48 hrs by crystal violet staining method; type: functional; how it was run: as §1
Influenza A virus [5] = assay: Antiviral activity against influenza A virus H1N1 infected in dog MDCK cells assessed as inhibition of virus-induced cytopathogenicity after 48 hrs by crystal violet staining method; type: functional, organism-based
How it was run: (§2)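 Virus–cell pairings were EV71 in RD, CVB5 in HepG2, ADV7 in HeLa and influenza A H1N1 in MDCK. Compounds were added […], and total infectivity was read by crystal violet staining. EC50 is the concentration reducing viral replication by 50%. Values are mean SD of three independent experiments.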

unidentified adenovirus [6] = assay: Antiviral activity against Adenovirus type 7 infected in human HeLa cells assessed as inhibition of virus-induced cytopathogenicity after 48 hrs by crystal violet staining method; type: functional, organism-based; how it was run: as §2
[7] = Cytotoxicity against human HeLa cells after 72 hrs by MTT assay; type: cell-based
How it was run: (§3)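 MTT assay on RD (rhabdomyosarcoma), HepG2 and HeLa cell lines. CC50 is the concentration that cut cell viability by 50% relative to 0.1% DMSO-treated mock-control cells. Values are mean and SD of three independent experiments.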

Coxsackievirus B5 [8] = assay: Antiviral activity against Coxsackievirus B5 infected in human HepG2 cells assessed as inhibition of virus-induced cytopathogenicity after 48 hrs by crystal violet staining method; type: functional, organism-based; conditions: for EC50: Enterovirus B, HepG2, 48 h; how it was run: as §2
[9] = Cytotoxicity against human HepG2 cells after 72 hrs by MTT assay; type: cell-based; how it was run: as §3
Enterovirus [10] = assay: Antiviral activity against Enterovirus 71 infected in human rhabdomyosarcoma cells assessed as inhibition of virus-induced cytopathogenicity after 48 hrs by crystal violet staining method; type: functional, organism-based; how it was run: as §2
[11] = Cytotoxicity against human rhabdomyosarcoma cells after 72 hrs by MTT assay; type: cell-based, Rhabdomyosarcoma cell; how it was run: as §3
[12] = Selectivity index, ratio of CC50 for human HepG2 cells to EC50 for Coxsackievirus B5 infected in human HepG2 cells; type: toxicity, cell-based; conditions: read-out: Ratio CC50/EC50
How it was run: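 Antiviral pairings were EV71 in RD cells, CVB5 in HepG2 cells and ADV7 in HeLa cells. Compounds were added […], and total infectivity was read by crystal violet staining. EC50 is the concentration that cut viral replication by 50%. CC50 came from MTT relative to 0.1% DMSO mock control. SI = CC50/EC50. Data are from three independent experiments.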

Row | SMILES | inhibition (Influenza A virus [1]) | inhibition (unidentified adenovirus [2]) | inhibition (Coxsackievirus B5 [3]) | inhibition (Enterovirus [4]) | inhibition (INH) (Influenza A virus [5]) [%] | inhibition (INH) (unidentified adenovirus [6]) [%] | CC50 at 72 h [7] [µg/mL] | inhibition (INH) (Coxsackievirus B5 [8]) [%] | CC50 at 72 h [9] [µg/mL] | inhibition (INH) (Enterovirus [10]) [%] | CC50 at 72 h [11] [µg/mL] | selectivity ratio [12] | EC50 (Coxsackievirus B5 [8]) [µg/mL]
1 | Clc1ccc(/C=N/c2sc3c(c2-c2nc4ccccc4s2)CCCC3)c(Cl)c1 | Active | Active | Active | Active | <50 | <50 | 542 (≈ 1220 µM) | <50 | 384 (≈ 865 µM) | <50 | 56.6 (≈ 128 µM) | – | –
2 | Fc1ccc(/C=N/c2sc3c(c2-c2nc4ccccc4s2)CCC3)cc1 | Active | Active | Active | Active | <50 | <50 | 372 (≈ 984 µM) | – | 302 (≈ 799 µM) | <50 | 290 (≈ 765 µM) | 19.4 | 15.5 (≈ 41 µM)
3 | Clc1ccccc1/C=N/c1sc2c(c1-c1nc3ccccc3s1)CCC2 | Active | Active | Active | Active | <50 | <50 | 138 (≈ 350 µM) | <50 | 180 (≈ 456 µM) | <50 | 123 (≈ 312 µM) | – | –
4 | Clc1ccc2sc(-c3c(/N=C/C=C/c4ccccc4)sc4c3CCCC4)nc2c1 | Active | Active | Active | Active | <50 | <50 | 150 (≈ 346 µM) | <50 | 114 (≈ 262 µM) | <50 | 212 (≈ 486 µM) | – | –
5 | Clc1ccc(/C=N/c2sc3c(c2-c2nc4ccccc4s2)CCC3)cc1 | Active | Active | Active | Active | <50 | <50 | 380 (≈ 963 µM) | <50 | 430 (≈ 1090 µM) | <50 | 342 (≈ 867 µM) | – | –
6 | Fc1ccccc1/C=N/c1sc2c(c1-c1nc3ccccc3s1)CCCC2 | Active | Active | Active | Active | <50 | <50 | 426 (≈ 1090 µM) | <50 | 398 (≈ 1010 µM) | <50 | 319 (≈ 812 µM) | – | –
7 | Clc1ccc2sc(-c3c(/N=C/C=C/c4ccccc4)sc4c3CCC4)nc2c1 | Active | Active | Active | Active | <50 | <50 | 200 (≈ 476 µM) | <50 | 14.9 (≈ 35.4 µM) | <50 | 122 (≈ 291 µM) | – | –
8 | C(=C\c1ccccc1)/C=N/c1sc2c(c1-c1nc3ccccc3s1)CCCC2 | Active | Active | Active | Active | <50 | <50 | 389 (≈ 971 µM) | – | 467 (≈ 1170 µM) | <50 | 207 (≈ 517 µM) | 31.6 | 14.7 (≈ 36.7 µM)
